Screening data (PubChem)
ARFGAP1 inh: inhibits rat ARF GTPase activating protein 1; Q62848; Arfgap1-stimulated ARF1 GTP hydrolysis, GDP FP detection; inhibition, % at 16.5 µM; 0.26% of 360,000 active;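 active = inhibition above a per-plate limit, mean inhibition of low control wells plus 3 SD, cut at about 25% in these data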;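 note: 0% = DMSO wells with enzyme and 100% = wells lacking Arfgap1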
Target sequence (Q62848 1-136 limits assumed): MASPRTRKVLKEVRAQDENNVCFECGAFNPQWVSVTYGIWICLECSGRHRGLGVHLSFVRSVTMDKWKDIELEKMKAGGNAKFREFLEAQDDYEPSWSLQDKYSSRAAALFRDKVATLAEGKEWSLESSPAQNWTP
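System: truncated rat Arfgap1 GAP domain / Medium: HEPES-based buffer, pH 7.5 / Also added: N-terminally truncated human ARF1-GTP substrate / Incubation: enzyme reaction 120 min at 25 °C after 20 min preincubation / Measured by: FP of antibody-bound GDP Alexa 633 tracer, ex 620/em 688 nm / Replicates: singlicate, each compound tested once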
NadD inh: inhibitors of Staphylococcus aureus NadD; AID 602399; 0.78% of 360,000 active; inhibition, % at 20 µM; purified NadD enzyme, colorimetric absorbance read-out; in the data active = inhibition above about 26%
ASAP1 GAP inh: ASAP1 ArfGAP inhibition; Q9ULH1; ASAP1-stimulated ARF1 GTP hydrolysis, GDP FP detection; inhibition, % at 16.5 µM; 0.19% of 360,000 active; AID 624377; in the data active = inhibition above about 25%;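 note: 0% = vehicle with enzyme and substrate and 100% = no enzyme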
Target sequence (Q9ULH1 325-724 limits assumed): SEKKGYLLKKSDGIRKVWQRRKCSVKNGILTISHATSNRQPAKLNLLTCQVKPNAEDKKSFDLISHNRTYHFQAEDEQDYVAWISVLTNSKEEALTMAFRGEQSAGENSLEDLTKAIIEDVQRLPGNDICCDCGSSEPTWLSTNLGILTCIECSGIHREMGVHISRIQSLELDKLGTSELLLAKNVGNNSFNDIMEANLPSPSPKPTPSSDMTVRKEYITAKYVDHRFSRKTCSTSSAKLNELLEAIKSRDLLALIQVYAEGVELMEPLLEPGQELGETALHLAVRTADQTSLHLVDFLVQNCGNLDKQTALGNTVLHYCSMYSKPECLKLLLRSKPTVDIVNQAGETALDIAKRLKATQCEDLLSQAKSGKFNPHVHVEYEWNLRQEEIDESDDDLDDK
rCAG binder: binds r(CAG) RNA repeats. r(CAG) RNA repeat, TO-PRO-1 dye displacement fluorescence. inhibition, % at 3 µM. 1.3% of 370,000 active. AID 651821;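 active = inhibition above the plate cutoff, the mean of all test compounds on that plate plus 3 SD, cut at about 35% in these data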;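 note: 0% = DMSO alone and 100% = 100 µM mitoxantrone as full dye displacement; higher means more dye released from RNA so lower well fluorescence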
NadD inh conf: confirmation of Staphylococcus aureus NadD inhibitors. shares compounds with NadD inh. purified S. aureus NadD, colorimetric enzyme assay. inhibition, % at 20 µM. 13% of 2,000 active; in the data active = inhibition mostly above about 42%, no sharp cut-off; inactive = mostly below about 42%
rCAG bind conf: r(CAG) RNA repeat binding, confirmation; shares compounds with rCAG binder; TO-PRO-1 dye displacement fluorescence; inhibition, % at 3 µM; 70% of 4,300 active;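 active = inhibition above a per-plate cutoff, the mean inhibition of sample wells plus 3 SD, cut at about 35% in these data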;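 note: loss of TO-PRO-1 fluorescence as compound displaces dye from 1x1 AA loop RNA; 0% = DMSO only wells and 100% = 100 µM mitoxantrone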
DNA CAG counter: disrupts DNA CAG TO-PRO-1 complex, flagging rCAG hits. inhibition, % at 3 µM. d(CAG) DNA oligo TO-PRO-1 dye displacement, fluorescence. AID 652068. shares compounds with rCAG binder. 94% of 4,300 active;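 active = inhibition above its plate's cutoff, the mean test-well inhibition plus 3 SD, cut at about 4.8% in these data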;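 note: 0% = DNA dye mix with DMSO and 100% = 100 µM mitoxantrone; hits displace the dye from DNA and so lower well fluorescence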
DNA CAG DR: DNA CAG dye complex inhibition, dose response counter-screen; shares compounds with rCAG binder; DNA CAG/GTC duplex TO-PRO-1 dye displacement fluorescence; IC50, µM; 20% of 250 active; AID 686960; in the data active = IC50 below about 10 µM
The depositor's hits bear a star. A selection: hits, their analogues and other compounds. The true share with any hit is near 2.2%.

For COc1ccccc1/C=C1/SC(=O)N(CCC(=O)Nc2ccc(S(=O)(=O)Nc3nccs3)cc2)C1=O the results were ARFGAP1 inh 6.9, NadD inh 56.3*, ASAP1 GAP inh 11.4, rCAG binder 78.9*, NadD inh conf 33.4, rCAG bind conf 80.1* and DNA CAG counter 45.9*.
Screening CC(=O)c1c(C)oc2ccc(NS(=O)(=O)c3ccc(C)cc3)cc12 returned ARFGAP1 inh 10.3, NadD inh -4.9, ASAP1 GAP inh 0.1 and rCAG binder 0.1.
For O=C(C1CCN(c2ncnc3c2sc2cccc(F)c23)CC1)N1CCN(C(=O)C2CCCO2)CC1 (centres undefined) the results were rCAG binder 6.5.
For O=C(NNC(=S)NC(=O)c1ccccc1Cl)c1cccc([N+](=O)[O-])c1 the results were ARFGAP1 inh 4.7, NadD inh -4.7, ASAP1 GAP inh -2.0 and rCAG binder 4.5.
Screening Cc1cccc(C2(c3cccc(C)c3)CC2C(=O)Nc2ccc([N+](=O)[O-])cc2O)c1 (centres undefined) returned ARFGAP1 inh -1.2, NadD inh 30.0*, ASAP1 GAP inh 21.2, rCAG binder 49.1*, NadD inh conf 49.8*, rCAG bind conf 52.0* and DNA CAG counter 21.9*.
Screening C[C@H]1CCCCO[C@H](CN(C)CC2CCCCC2)[C@@H](C)CN([C@@H](C)CO)C(=O)c2cc(NS(=O)(=O)c3ccccc3)ccc2O1 returned ARFGAP1 inh 6.6, NadD inh -3.0, ASAP1 GAP inh 3.6 and rCAG binder 3.4.
Screening CCOC(=O)CN1C(=O)N(c2ccc(OC)cc2)[C@H]2CC3c4ccccc4C[C@]3(C)[C@@H](C(=O)N(C)C3CCCCC3)C[C@H]21 (some centres undefined) returned ARFGAP1 inh 9.2, ASAP1 GAP inh -4.0 and rCAG binder 5.7.
Screening Cc1c(C(=O)NNC(=O)c2ccccc2O)oc2ccc(Br)cc12 returned ARFGAP1 inh -7.3, NadD inh 30.4*, ASAP1 GAP inh 2.2, rCAG binder 39.8*, NadD inh conf 55.7*, rCAG bind conf 39.0* and DNA CAG counter 21.0*.
`O=C(CN1C(=O)c2cccc3cccc1c23)Nc1ccc(S(=O)(=O)N2CCOCC2)cc1` gave ARFGAP1 inh -1.4, NadD inh 2.5, ASAP1 GAP inh -16.9 and rCAG binder 7.2.
For O=C(NNC(=O)c1cc2cc(Br)ccc2oc1=O)c1ccc(O)cc1O the results were ARFGAP1 inh -7.3, NadD inh 28.7*, ASAP1 GAP inh 2.1, rCAG binder 54.6*, NadD inh conf 58.1*, rCAG bind conf 21.0 and DNA CAG counter 5.3*.
`O=C(O)c1ccccc1NS(=O)(=O)c1ccc(NN=Cc2cccc(Cl)c2)c([N+](=O)[O-])c1` gave ARFGAP1 inh -5.7, NadD inh 31.0*, ASAP1 GAP inh -10.8, rCAG binder 59.4*, NadD inh conf 11.0, rCAG bind conf 89.6* and DNA CAG counter 67.9*.
For CCOc1ccc(OCCNC2CCCC2)cc1 the results were ARFGAP1 inh -2.3, NadD inh -0.7, ASAP1 GAP inh -0.9 and rCAG binder 0.5.
O=C(CSc1nnc(Cc2cccs2)n1-c1ccc(Cl)cc1)Nc1ccc(OCc2ccccc2)cc1 was read as rCAG binder 9.8.
For CCOC(=O)c1c(-c2ccccc2)csc1NC(=O)/C(C#N)=C/c1ccc(O)c(OC)c1 the results were ARFGAP1 inh 0.6, NadD inh 44.5*, ASAP1 GAP inh 0.7, rCAG binder 44.7*, NadD inh conf 16.1, rCAG bind conf 87.1* and DNA CAG counter 59.7*.
COc1cc(Cl)c(C)cc1NC(=O)CSc1sc2c(O)cc(=O)[nH]c2c1C#N was read as ARFGAP1 inh 2.0, NadD inh 41.7*, ASAP1 GAP inh -4.8, rCAG binder 48.6*, NadD inh conf 27.4, rCAG bind conf 55.4* and DNA CAG counter 30.3*.
`Cc1[nH]n(C(N)=S)c(=O)c1N=Nc1cccc([N+](=O)[O-])c1C` gave NadD inh -3.5.
O=C(NCc1ccccc1)C(CCc1ccccc1)n1c(=O)c(-c2ccccc2)nc2ccccc21 (centres undefined) was read as ARFGAP1 inh -3.4, ASAP1 GAP inh 4.6 and rCAG binder 10.7.
`CCOC(=O)c1c(-c2ccc(-c3ccccc3)cc2)csc1NC(=O)C1C2CCC(O2)C1C(=O)O` (centres undefined) gave ARFGAP1 inh -12.0, NadD inh 37.8*, ASAP1 GAP inh -13.4, rCAG binder 50.9*, NadD inh conf 56.5*, rCAG bind conf 67.4* and DNA CAG counter 26.5*.
For Cc1ccc(CN2CCCCC(NC(=O)Nc3cccc([N+](=O)[O-])c3)C2=O)cc1 (centres undefined) the results were rCAG binder 8.1.
Screening Cc1[nH]n2c(=O)cc(-c3ccc([N+](=O)[O-])cc3)nc2c1-c1ccccc1 returned ARFGAP1 inh 10.8, NadD inh 34.3*, ASAP1 GAP inh -1.5, rCAG binder 91.3*, NadD inh conf 50.7*, rCAG bind conf 86.7* and DNA CAG counter 63.5*.
`C=CCSC1=N/C(=C\c2cc(OCC)c(OC(C)=O)c([N+](=O)[O-])c2)C(=O)S1` gave ARFGAP1 inh -15.6, NadD inh 32.5*, ASAP1 GAP inh -8.8, rCAG binder 40.6*, NadD inh conf 8.6, rCAG bind conf 61.0* and DNA CAG counter 19.8*.
For C=CCNC(=O)C1CC1(c1cccc(C)c1)c1cccc(C)c1 (centres undefined) the results were ARFGAP1 inh 12.6, NadD inh -2.7, ASAP1 GAP inh -8.1 and rCAG binder -10.4.
`Cc1cc(C)nc(NS(=O)(=O)c2ccc(NC(=O)CN3C(=O)S/C(=C\c4ccccc4)C3=O)cc2)n1` gave ARFGAP1 inh 0.3, NadD inh 41.2*, ASAP1 GAP inh -3.1, rCAG binder 60.0*, NadD inh conf 44.5, rCAG bind conf 68.6* and DNA CAG counter 30.2*.
`O=C(O)c1cccc(S(=O)(=O)N(Cc2ccccc2)c2ccccc2Cl)c1` gave ARFGAP1 inh -1.9, NadD inh -3.7, ASAP1 GAP inh -2.4 and rCAG binder 29.9.
For N#CC1(NC(=O)CSc2nnc(C3CC3)n2N)CCCCC1 the results were ARFGAP1 inh 9.8, NadD inh 8.8, ASAP1 GAP inh -14.1 and rCAG binder 0.9.
`N#Cc1c(NC(=O)CSc2ncnc3sccc23)oc(-c2ccco2)c1-c1ccco1` gave ARFGAP1 inh 15.3, NadD inh 58.5*, ASAP1 GAP inh 4.8, rCAG binder 43.6*, NadD inh conf 58.2*, rCAG bind conf 54.7*, DNA CAG counter 24.2* and DNA CAG DR inactive.
For CCC(NC(=O)CN1CCN(c2cccc(OC)c2)CC1)c1ccccc1 (centres undefined) the results were rCAG binder -0.7.
